Measured values reported in ChEMBL document CHEMBL1153344, “Synthesis of casimiroin and optimization of its quinone reductase 2 and aromatase inhibitory activities” (J Med Chem, 2009).
pIC50: −log10 of the molar value.

Legend:
MCF7 = test: Cytotoxicity against human MCF7 cells after 72 hrs by sulforhodamine B assay; assay type: functional, cell-based; conditions: MCF7, 72 h
Outline: (§1)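 Cells seeded at 5.0×10^4 cells/mL in 96-well plates, given compound in 10% DMSO (10 µL) for final 0–20 µg/mL, 72 h incubation; zero-day control plate 30 min at 37 °C. Fixed with cold 50% TCA 30 min at 4 °C, stained 0.4% sulforhodamine B in 1% acetic acid 30 min, dye solubilized in 10 mM Tris base pH 10, absorbance 515 nm.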

[1] = Cytotoxicity against mouse Hepa-1c1c7 cells after 72 hrs by sulforhodamine B assay; assay type: functional, cell-based; conditions: Hepa-1c1c7, 72 h; outline: as §1
[2] = target: T1, Ribosyldihydronicotinamide dehydrogenase [quinone] (Homo sapiens, UniProt P16083); test: Inhibition of human quinone reductase 2 expressed in Escherichia coli BL21(DE3) incubated at 23 degC by MTT assay
T1 sequence (P16083 whole entry): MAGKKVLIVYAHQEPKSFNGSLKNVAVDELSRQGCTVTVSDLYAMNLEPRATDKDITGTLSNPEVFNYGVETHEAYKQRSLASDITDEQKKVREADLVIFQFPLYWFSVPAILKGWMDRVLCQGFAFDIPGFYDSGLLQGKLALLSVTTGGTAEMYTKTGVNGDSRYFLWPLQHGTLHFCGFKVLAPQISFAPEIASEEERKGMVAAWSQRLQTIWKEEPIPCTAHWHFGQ

[3] = Cytotoxicity against human Lu cells after 72 hrs by sulforhodamine B assay; assay type: functional, cell-based; outline: as §1
Aromatase = target: T2, Aromatase (Homo sapiens, UniProt P11511)
T2 sequence (P11511 whole entry): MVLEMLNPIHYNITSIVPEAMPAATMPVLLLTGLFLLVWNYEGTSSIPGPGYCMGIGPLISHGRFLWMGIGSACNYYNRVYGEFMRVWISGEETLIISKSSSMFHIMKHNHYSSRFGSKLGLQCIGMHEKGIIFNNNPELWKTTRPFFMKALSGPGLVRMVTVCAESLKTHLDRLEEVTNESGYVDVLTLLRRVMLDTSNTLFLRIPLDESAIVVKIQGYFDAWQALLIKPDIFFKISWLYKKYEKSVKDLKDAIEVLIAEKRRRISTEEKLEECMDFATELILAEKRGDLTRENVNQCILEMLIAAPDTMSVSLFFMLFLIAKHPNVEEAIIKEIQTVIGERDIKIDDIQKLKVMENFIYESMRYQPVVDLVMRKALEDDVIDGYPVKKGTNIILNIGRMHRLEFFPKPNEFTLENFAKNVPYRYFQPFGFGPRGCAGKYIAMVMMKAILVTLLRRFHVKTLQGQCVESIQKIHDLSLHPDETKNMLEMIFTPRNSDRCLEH

LNCaP = test: Cytotoxicity against human LNCAP cells after 72 hrs by sulforhodamine B assay; assay type: functional, cell-based; outline: as §1

Row | SMILES | pIC50 (MCF7) | pIC50 [1] | pIC50 [2] | pIC50 [3] | pIC50 (Aromatase) | pIC50 (LNCaP)
1 | COc1c(OC)c(OC)c2c(c(C)cc(=O)n2C)c1OC | < 4.17 | < 4.17 | < 3.30 | < 4.17 | 6.12 | < 4.17
2 | COc1cccc2c(C)cc(=O)[nH]c12 | < 3.98 | < 3.98 | 4.62 | < 3.98 | < 3.98 | < 3.98
3 | COc1ccc2c(C)cc(=O)n(C)c2c1OC | < 4.07 | < 4.07 | 5.03 | < 4.07 | 5.24 | < 4.07
4 | COc1cc2c(C)cc(=O)[nH]c2c(OC)c1OC | < 4.10 | < 4.10 | 5.00 | < 4.10 | 4.73 | < 4.10
5 | Cc1cc(=O)n(C)c2ccccc12 | < 3.94 | < 3.94 | 4.74 | < 3.94 | < 3.94 | < 3.94
6 | COc1ccc(OC)c2c1c(C)cc(=O)n2C | < 4.07 | < 4.07 | 5.39 | < 4.07 | 6.02 | < 4.07
7 | COc1cc(OC)c2[nH]c(=O)cc(C)c2c1 | < 4.04 | < 4.04 | 5.06 | < 4.04 | < 4.04 | < 4.04
8 | COc1cc(OC)c2c(c1)c(C)cc(=O)n2C | < 4.07 | < 4.07 | 5.72 | < 4.07 | 6.02 | < 4.07
9 | Cc1cc(=O)[nH]c2ccccc12 | < 3.90 | < 3.90 | < 3.30 | < 3.90 | < 3.90 | < 3.90
10 | COc1cc2c(C)cc(=O)n(C)c2c(OC)c1OC | < 4.12 | < 4.12 | 5.15 | < 4.12 | 5.57 | < 4.12
11 | Cc1cc(=O)n(C)c2c1C(=O)C=CC2=O | 4.22 | 4.27 | < 3.30 | 4.31 | < 4.01 | 4.24
12 | Cc1cc(=O)[nH]c2c3c(ccc12)OCO3 | < 4.01 | < 4.01 | 4.97 | < 4.01 | < 4.01 | < 4.01
13 | COc1cc(OC)c2[nH]c(=O)cc(C)c2c1OC | 4.37 | 4.46 | 5.22 | 4.45 | 4.83 | 4.34
14 | COc1cc(=O)n(C)c2c3c(ccc12)OCO3 [CASIMIROIN] | < 4.07 | < 4.07 | 4.27 | < 4.07 | 5.41 | < 4.07
15 | Cc1cc(=O)n(C)c2c3c(ccc12)OCO3 | < 4.04 | < 4.04 | 5.21 | < 4.04 | 5.90 | < 4.04
16 | COc1ccc2c(C)cc(=O)[nH]c2c1OC | < 4.04 | < 4.04 | 4.53 | < 4.04 | 4.50 | < 4.04
17 | COc1cc(OC)c2c(c(C)cc(=O)n2C)c1OC | < 4.12 | 4.15 | 4.97 | 4.16 | 7.00 | < 4.12
18 | COc1cccc2c(C)cc(=O)n(C)c12 | < 4.01 | < 4.01 | 5.24 | < 4.01 | 5.69 | < 4.01
19 | COc1ccc(OC)c2c(C)cc(=O)[nH]c12 | < 4.04 | < 4.04 | 4.97 | < 4.04 | 4.57 | < 4.04
20 | COc1c(OC)c(OC)c2c(C)cc(=O)[nH]c2c1OC | < 4.14 | < 4.14 | < 3.30 | < 4.14 | 5.25 | < 4.14
